This is a sample that favours compounds with a hit; in the whole collection about 1.5% have one here.
HNF4A DNA FP = change in binding of human HNF4 alpha to DNA. HNF4a-FITC DNA binding, fluorescence polarization, 1 h. activity change, % at 10 µM. hit rate 0.3% among 360,000. AID 1224865; in the data active = activity change above about 30%, passing the limit was not always enough
Target sequence (P41235 whole entry, looked up): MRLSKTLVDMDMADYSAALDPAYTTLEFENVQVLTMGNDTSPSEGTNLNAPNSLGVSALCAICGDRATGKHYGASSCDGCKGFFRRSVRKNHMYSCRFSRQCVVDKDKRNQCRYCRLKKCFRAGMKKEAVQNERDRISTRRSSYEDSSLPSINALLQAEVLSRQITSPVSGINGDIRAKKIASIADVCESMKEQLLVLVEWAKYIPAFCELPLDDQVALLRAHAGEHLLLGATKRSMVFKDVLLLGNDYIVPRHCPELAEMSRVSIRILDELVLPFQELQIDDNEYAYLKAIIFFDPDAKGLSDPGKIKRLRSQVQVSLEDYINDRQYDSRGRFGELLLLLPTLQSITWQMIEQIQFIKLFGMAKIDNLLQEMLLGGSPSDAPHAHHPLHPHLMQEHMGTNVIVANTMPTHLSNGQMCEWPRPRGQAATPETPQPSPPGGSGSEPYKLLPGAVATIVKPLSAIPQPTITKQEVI
Rpn11 inh = blocks the human proteasome subunit Rpn11; human 26S proteasome, Ub4-pepOG fluorescence polarization; 20S core pre-blocked with epoxomicin; calls only at 20 µM; hit rate 0.59% among 360,000;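 active = inhibition at 20 µM, scaled to each plate's controls, above about 33%, limit read from the data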
TPT1 inhibitor = C. albicans TPT1 enzyme inhibition; recombinant caTPT1, FP RNA substrate dephosphorylation; hit rate 0.81% among 300,000; inhibition, % at 5 µM;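 active = inhibition above the mean of all tested compounds plus 3 SD, set per screening campaign, cut at about 24% in these data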
CSN deneddyl inh = blocks human CSN-mediated cullin deneddylation; inhibition, % at 12.5 µM; hit rate 0.38% among 360,000; Purified CSN, SCF-Nedd8-OG deneddylation, fluorescence polarization;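 active = pattern-corrected inhibition above about 35%, with an unprinted fluorescence ratio check between 0.5 and 1.5, limit read from the data, passing the limit was not always enough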
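Detection – fluorescence polarization · System – HEK293T-derived human Csn5 enzyme · Controls – substrate-only high control, full reaction low control · Timing – 90 min, room temperature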
Rpn11 confirm = Rpn11 inhibition confirmation, single concentration; purified human 26S proteasome, Ub4-pepOG fluorescence polarization; proteasome pretreated with epoxomicin; inhibition, % at 20 µM; shares compounds with Rpn11 inh; AID 602318; hit rate 29% among 1,900
MMP-2 inh = blocks human MMP-2, flagging nonselective RPN11 hits | shares compounds with Rpn11 inh | recombinant MMP-2, FRET peptide cleavage fluorescence | inhibition, % at 20 µM | hit rate 4% among 1,900;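 also: human MMP-2 activated beforehand with APMA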
Thrombin FP = counter-screen for RPN11 inhibitors: inhibition of bovine thrombin | shares compounds with Rpn11 inh | bovine thrombin cleavage of Ub4-pepOG, fluorescence polarization | inhibition, % at 20 µM | hit rate 13% among 1,900 | AID 602333;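 active = mean inhibition at least 40% at 20 µM, or signal 3 deviations below plate average, so some actives read negative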
Large screens that a line does not name were inactive (follow-up assays come after a bar, where shown). Rule as the data show it, unless noted: active = inhibition above about 40%; inactive = the rest.

NS(=O)(=O)c1ccc(NC(=O)c2ccc(-c3ccccc3)cc2)cc1	Rpn11 inh active (no result: TPT1 inhibitor) | Rpn11 confirm 119 | MMP-2 inh inactive | Thrombin FP inactive
CCCCCn1c(NC(=O)c2ccco2)c(S(=O)(=O)c2ccc(C)cc2)c2nc3ccccc3nc21	none
CN1/C(=C\C(=S)NC(=O)c2ccccc2Cl)C(C)(C)c2ccccc21	HNF4A DNA FP 68, Rpn11 inh active | Rpn11 confirm inactive | MMP-2 inh 42 | Thrombin FP inactive
O=C(Nc1cccc(-c2nc3cccnc3s2)c1)c1cccnc1Cl	none
O=C(NCc1ccccn1)c1cc(S(=O)(=O)N2CCCCC2)ccc1Cl	none (no result: TPT1 inhibitor)
N#CCSc1nc2cc(C(=O)N3CCC(C(N)=O)CC3)ccc2c2nc3ccccc3n12	Rpn11 inh active | Rpn11 confirm inactive | MMP-2 inh inactive | Thrombin FP inactive
COC(=O)c1sc(N2C(=O)C(O)=C(C(=O)c3ccc(C)o3)C2c2cccs2)nc1C (centres undefined)	Rpn11 inh active | Rpn11 confirm inactive | MMP-2 inh inactive | Thrombin FP inactive
CCOC(=O)C1=C[C@@H](C(C)C)N(S(=O)(=O)c2ccc(C)cc2)[C@H]1c1ccc(C(C)C)cc1	none (no result: TPT1 inhibitor)
CC1CN(c2nc3ccccc3nc2SCC(=O)Nc2cccc(C(F)(F)F)c2)CC(C)O1 (centres undefined)	none
CCN(CC)C(=O)C(Oc1ccc(S(=O)(=O)N2CCCC2)cc1[N+](=O)[O-])c1ccccc1 (centres undefined)	none
O=C1N/C(=C/c2cccn2-c2ccccc2)C(=O)N1Cc1ccc(F)cc1	Rpn11 inh active | Rpn11 confirm inactive | MMP-2 inh inactive | Thrombin FP inactive
N#CCCSc1ccccc1NC(=O)c1cc(=O)c2ccccc2o1	none
CCCCOc1ccc2c(c1)/C(=C(\C(Cl)=C(Cl)Cl)[N+](=O)[O-])N2	Rpn11 inh active | Rpn11 confirm inactive | MMP-2 inh inactive | Thrombin FP inactive
CCOC(=O)c1cc(-c2ccccc2)sc1NC(=O)C(C)N1C(=O)NC(C)(c2ccc(Cl)cc2)C1=O (centres undefined)	HNF4A DNA FP 50.8, Rpn11 inh active | Rpn11 confirm inactive | MMP-2 inh inactive | Thrombin FP inactive
CCCCCCCCCCCC1N=C(N)NC(CCCO)=C1C(=O)OC (centres undefined)	Rpn11 inh active (no result: TPT1 inhibitor) | Rpn11 confirm 49.3 | MMP-2 inh inactive | Thrombin FP inactive
Cc1cccn2c(=O)c3cc(C(=O)NC4CCCC4)c(=N)n(C4CCCC4)c3nc12	Rpn11 inh active | Rpn11 confirm inactive | MMP-2 inh inactive | Thrombin FP inactive
O=C(NC[C@@H]1CCCO1)c1cccc2c1C(=O)c1ccc(N3CCOCC3)cc1S2(=O)=O	none (no result: TPT1 inhibitor)
Cc1cc(N(C)C)ccc1N=Nc1ccc(N)cc1	Rpn11 inh active | Rpn11 confirm inactive | MMP-2 inh inactive | Thrombin FP inactive
CCCCCCOC(=O)c1ccc(N)cc1	none
CC(C)(/C=N/O)N(O)C=C1C=CC(=O)C=C1	none
CCC(NC(=O)C1CCCC1)c1ccccc1 (centres undefined)	none
COc1cc(/C=N/Nc2ccc([N+](=O)[O-])cc2S(=O)(=O)N2CCOCC2)cc(OC)c1OC	Rpn11 inh active | Rpn11 confirm inactive | MMP-2 inh inactive | Thrombin FP inactive
COc1cc(/C=C2\SC(=S)N(CC(=O)NC3=NCCS3)C2=O)cc(OC)c1OC	none
CCn1c2ccccc2c2cc(/C=N/NC(=O)c3cccc(C)c3)ccc21	Rpn11 inh active, CSN deneddyl inh 45 | Rpn11 confirm inactive | MMP-2 inh inactive | Thrombin FP inactive
CCc1ccc(OCC(=O)Nc2ccc(-c3nc4ccccc4o3)c(O)c2)cc1	Rpn11 inh active | Rpn11 confirm inactive | MMP-2 inh inactive | Thrombin FP inactive
Fc1cccc(Cc2c(C3CCCCC3)nc3c4ccccc4ccn23)c1	none (no result: Rpn11 inh, TPT1 inhibitor)
Cc1ccc(C(=O)Nc2ccc(N3CCCCC3)cc2)cc1	none (no result: TPT1 inhibitor)
O=C(Nc1nc2nc(-c3ccccc3)cc(=O)n2[nH]1)c1ccccc1	none

Screens from PubChem.
